Assay results reported in ChEMBL document CHEMBL1255526, “Fused tricyclic pyrrolizinones that exhibit pseudo-irreversible blockade of the NK1 receptor” (Bioorg Med Chem Lett, 2010).

Tests used:
Substance-P receptor [1] = molecular target: T1, Substance-P receptor (Homo sapiens, UniProt P25103); experiment: Antagonist activity at human recombinant NK1 receptor expressed in CHO cells assessed as remaining substance P level at 100 nM after 30 mins by [H3]-inositol phosphate release assay; format: functional, cell-based
T1 sequence (P25103 whole entry): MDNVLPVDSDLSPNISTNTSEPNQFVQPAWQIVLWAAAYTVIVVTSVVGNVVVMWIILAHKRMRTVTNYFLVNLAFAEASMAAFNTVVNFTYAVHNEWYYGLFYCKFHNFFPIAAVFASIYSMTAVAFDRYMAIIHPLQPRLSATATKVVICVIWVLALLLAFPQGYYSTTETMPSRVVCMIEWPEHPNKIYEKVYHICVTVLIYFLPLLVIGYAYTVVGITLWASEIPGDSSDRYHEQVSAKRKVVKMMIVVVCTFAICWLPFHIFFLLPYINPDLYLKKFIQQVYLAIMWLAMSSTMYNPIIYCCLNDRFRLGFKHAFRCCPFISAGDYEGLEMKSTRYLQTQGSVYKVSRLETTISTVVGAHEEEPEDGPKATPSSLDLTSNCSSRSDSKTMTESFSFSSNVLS
In short: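 CHO cells with recombinant human NK1 receptor, 2.5 × 10⁴ per well, plated overnight, then prelabelled overnight at 37 °C with [3H]-myo-inositol (10–25 Ci/mmol) in inositol-free medium with 0.02% BSA. LiCl 10 mM in HEPES-buffered inositol-free DMEM, 15 min. Antagonist at 100 nM or DMSO for 30 min, then substance P for 30 min. Stopped with formic acid. [3H]-inositol phosphate captured on yttrium silicate SPA beads, 2 h. Reported as % substance P response remaining.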

[2] = molecular target: T2, Nuclear receptor subfamily 1 group I member 2 (Homo sapiens, UniProt O75469); experiment: Inhibition of human PXR induction
T2 sequence (O75469 whole entry): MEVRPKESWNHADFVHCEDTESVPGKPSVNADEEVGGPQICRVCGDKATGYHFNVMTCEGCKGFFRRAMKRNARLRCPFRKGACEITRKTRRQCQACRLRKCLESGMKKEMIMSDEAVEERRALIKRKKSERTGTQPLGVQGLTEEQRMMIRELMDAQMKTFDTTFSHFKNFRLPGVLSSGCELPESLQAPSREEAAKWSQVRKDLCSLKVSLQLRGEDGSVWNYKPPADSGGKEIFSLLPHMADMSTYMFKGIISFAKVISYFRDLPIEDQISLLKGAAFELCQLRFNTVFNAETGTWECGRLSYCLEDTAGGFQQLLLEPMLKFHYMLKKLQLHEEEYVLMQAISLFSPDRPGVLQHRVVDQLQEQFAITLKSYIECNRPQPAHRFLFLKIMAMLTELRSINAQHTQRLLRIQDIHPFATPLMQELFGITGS

[3] = molecular target: T3, PXR (nuclear receptor subfamily 1 group I member 2) (Homo sapiens, UniProt O75469); experiment: Inhibition of human PXR induction at 10 uM
T3 sequence (O75469 whole entry): T2 sequence (O75469 whole entry)
In short: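 Human PXR induction measured at 10 µM compound, expressed as % of maximal induction.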

[4] = Binding affinity to potassium channel IKr
[5] = Binding affinity to calcium channel
In short: (§1)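 Ion channel binding assay; IC50 values calculated for sodium channel and for calcium channel (Dlz site).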

[6] = Binding affinity to sodium channel; in short: as §1
Meriones unguiculatus [7] = experiment: Inhibition of GR-73632-induced foot tapping in Mongolian gerbil at 3 mg/kg after 24 hrs; format: functional
In short: (§2)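 Gerbils given antagonist at the dose and pretreatment time shown (1 mg/kg at 1 h, 3 mg/kg at 24 h); foot tapping then induced with the NK1 agonist GR73632. Read-out is % inhibition of tapping; ED50 or ID50 from dose–response.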

Meriones unguiculatus [8] = organism: Meriones unguiculatus; experiment: Inhibition of GR-73632-induced foot tapping in Mongolian gerbil after 24 hrs; format: functional; details: read-out: ED50; in short: as §2
Substance-P receptor [9] = molecular target: T1, Substance-P receptor; experiment: Displacement of [125I]substance P from human NK1 receptor expressed in CHO cells; format: cell-based
In short: (§3)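 Radioligand binding: [125I]substance P displaced from human NK1 receptor expressed in CHO cells; IC50 determined. Also run with 50% serum added (human, dog, rhesus, rat or gerbil) to measure the serum shift.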

Substance-P receptor [10] = molecular target: T1, Substance-P receptor; experiment: Displacement of [125I]substance P from human NK1 receptor expressed in CHO cells in presence of 50% human serum; format: cell-based; in short: as §3
Meriones unguiculatus [11] = experiment: Inhibition of GR-73632-induced foot tapping in Mongolian gerbil at 1 mg/kg after 1 hr; format: functional; in short: as §2

Row | Compound | Activity (Substance-P receptor [1]) | IC50 [2] | Emax at 10 µM [3] | IC50 [4] | IC50 [5] | IC50 [6] | inhibition in vivo at 3 mg/kg (Meriones unguiculatus [7]) | ED50 (Meriones unguiculatus [8]) | IC50 (Substance-P receptor [9]) | IC50 (Substance-P receptor [10]) | inhibition in vivo at 1 mg/kg (Meriones unguiculatus [11])
1 | C[C@@H](O[C@H]1CN2C(=O)C(N)C[C@H]2[C@@H]1c1ccc(F)cc1)c1cc(C(F)(F)F)cc(C(F)(F)F)c1 (some centres undefined) | 59% | > 25 µM | 7% | 6500 nM | 210 nM | 240 nM | 100% | 0.61 mg/kg |  |  | 
2 | C[C@@H](O[C@H]1CN2C(=O)[C@H]3C[C@H](O)C[C@H]3[C@H]2[C@@H]1c1ccc(F)cc1)c1cc(C(F)(F)F)cc(C(F)(F)F)c1 | 35% |  |  |  |  |  |  |  | 0.08 nM | 1.7 nM | 
3 | C[C@@H](O[C@H]1CN2C(=O)[C@@H]3C[C@@H](NCc4ccccc4)C[C@@H]3[C@H]2[C@@H]1c1ccc(F)cc1)c1cc(C(F)(F)F)cc(C(F)(F)F)c1 | 58% |  |  |  |  |  | 6% |  | 0.14 nM | 2.3 nM | 81%
4 | C[C@@H](O[C@H]1CN2C(=O)[C@H]3C[C@@H](NCc4ccccc4)C[C@H]3[C@H]2[C@@H]1c1ccc(F)cc1)c1cc(C(F)(F)F)cc(C(F)(F)F)c1 | 2% | > 25 µM | 0% | 280 nM | 140 nM |  | 100% | 0.47 mg/kg | 0.17 nM | 1.8 nM | 
5 | C[C@@H](O[C@H]1CN2C(=O)[C@@H]3C[C@H](N)C[C@@H]3[C@H]2[C@@H]1c1ccc(F)cc1)c1cc(C(F)(F)F)cc(C(F)(F)F)c1 | 93% |  |  |  |  |  |  |  | 1.5 nM | 47 nM | 
6 | CC[C@]1(O)C[C@H]2[C@H]3[C@H](c4ccc(F)cc4)[C@@H](O[C@H](C)c4cc(C(F)(F)F)cc(C(F)(F)F)c4)CN3C(=O)[C@H]2C1 | 4% | 3.3 µM | 51% | 1770 nM | 8420 nM |  | 100% | 0.06 mg/kg | 0.16 nM | 1.7 nM | 
7 | C[C@@H](O[C@H]1CN2C(=O)C3CNCC3[C@H]2[C@@H]1c1ccc(F)cc1)c1cc(C(F)(F)F)cc(C(F)(F)F)c1 (stereo in doubt; 6b) [FIRST ELUDED ISOMER] |  |  |  | 2710 nM | 310 nM |  | 12% |  | 0.31 nM | 3.2 nM | 
8 | C[C@@H](O[C@H]1CN2C(=O)C3CNCC3[C@H]2[C@@H]1c1ccc(F)cc1)c1cc(C(F)(F)F)cc(C(F)(F)F)c1 (stereo in doubt; 6b) | 60% |  |  |  |  |  |  |  |  |  | 
9 | C[C@@H](O[C@H]1CN2C(=O)C3CN(C4=CC(=O)CC4)CC3[C@H]2[C@@H]1c1ccc(F)cc1)c1cc(C(F)(F)F)cc(C(F)(F)F)c1 (single isomer, unassigned) [FIRST ELUDED ISOMER] |  |  |  | 1430 nM | 8810 nM |  | 32% |  | 0.17 nM | 1.9 nM | 
10 | C[C@@H](O[C@H]1CN2C(=O)[C@@H]3C[C@H](NCc4ccccc4)C[C@@H]3[C@H]2[C@@H]1c1ccc(F)cc1)c1cc(C(F)(F)F)cc(C(F)(F)F)c1 | 94% |  |  |  |  |  |  |  | 1.2 nM | 13 nM | 
11 | C[C@@H](O[C@H]1CN2C(=O)C3CNCC3[C@H]2[C@@H]1c1ccc(F)cc1)c1cc(C(F)(F)F)cc(C(F)(F)F)c1 (single isomer, unassigned) [FIRST ELUDED ISOMER] |  |  |  |  |  |  |  |  | 1.5 nM | 15 nM | 
12 | C[C@@H](O[C@H]1CN2C(=O)CC(N)[C@H]2[C@@H]1c1ccc(F)cc1)c1cc(C(F)(F)F)cc(C(F)(F)F)c1 (some centres undefined) | 75% | > 25 µM | 1% | 9500 nM | 1880 nM | 7720 nM | 100% | 0.92 mg/kg |  |  | 
13 | CC[C@@]1(O)C[C@H]2[C@H]3[C@H](c4ccc(F)cc4)[C@@H](O[C@H](C)c4cc(C(F)(F)F)cc(C(F)(F)F)c4)CN3C(=O)[C@H]2C1 | 31% |  |  |  |  |  |  |  | 0.21 nM | 2.3 nM | 
14 | C[C@@H](O[C@H]1CN2C(=O)[C@H]3C[C@H](NCc4ccccc4)C[C@H]3[C@H]2[C@@H]1c1ccc(F)cc1)c1cc(C(F)(F)F)cc(C(F)(F)F)c1 | 4% | > 25 µM | 0% | 300 nM | 210 nM | 210 nM | 94% |  | 0.14 nM | 1.3 nM | 
15 | C[C@@H](O[C@H]1CN2C(=O)[C@H]3C[C@](C)(O)C[C@H]3[C@H]2[C@@H]1c1ccc(F)cc1)c1cc(C(F)(F)F)cc(C(F)(F)F)c1 | 24% |  |  |  |  |  |  |  | 0.066 nM | 1.2 nM | 
16 | C[C@@H](O[C@H]1CN2C(=O)C3CN(C4=CC(=O)CC4)CC3[C@H]2[C@@H]1c1ccc(F)cc1)c1cc(C(F)(F)F)cc(C(F)(F)F)c1 (single isomer, unassigned) | 11% |  |  |  |  |  |  |  |  |  | 
17 | C[C@@H](O[C@H]1CN2C(=O)[C@H]3C[C@@H](N)C[C@H]3[C@H]2[C@@H]1c1ccc(F)cc1)c1cc(C(F)(F)F)cc(C(F)(F)F)c1 | 6% | > 25 µM | 0% | 990 nM | 1230 nM | 710 nM | 91% |  | 0.09 nM | 1 nM | 
18 | CC(O[C@H]1CN2C(=O)[C@@H]3CC(N)C[C@@H]3[C@H]2[C@@H]1c1ccc(F)cc1)c1cc(C(F)(F)F)cc(C(F)(F)F)c1 (single isomer, unassigned) | 61% |  |  |  |  |  |  |  | 0.66 nM | 13 nM | 
19 | C[C@@H](O[C@H]1CN2C(=O)CC[C@H]2[C@@H]1c1ccc(F)cc1)c1cc(C(F)(F)F)cc(C(F)(F)F)c1 | 88% | 4.8 µM | 50% | 5700 nM | 1580 nM | 1750 nM | 100% | 0.2 mg/kg |  |  | 
20 | C[C@@H](O[C@H]1CN2C(=O)[C@H]3C[C@H](N)C[C@H]3[C@H]2[C@@H]1c1ccc(F)cc1)c1cc(C(F)(F)F)cc(C(F)(F)F)c1 | 10% | > 25 µM | 0% | 1730 nM | 590 nM | 520 nM | 100% | 1.33 mg/kg | 0.11 nM | 1 nM | 
21 | C[C@@H](O[C@H]1CN2C(=O)C3CNCC3[C@H]2[C@@H]1c1ccc(F)cc1)c1cc(C(F)(F)F)cc(C(F)(F)F)c1 (single isomer, unassigned) | 46% |  |  |  |  |  |  |  |  |  | 
22 | C[C@@H](O[C@H]1CN2C(=O)C3CN(C4=CC(=O)CC4)CC3[C@H]2[C@@H]1c1ccc(F)cc1)c1cc(C(F)(F)F)cc(C(F)(F)F)c1 (stereo in doubt; 18b) | 7% |  |  |  |  |  |  |  |  |  | 
